This note sets out measurements from ChEMBL document CHEMBL2434842, “Approaches to protozoan drug discovery: phenotypic screening” (J Med Chem, 2013).

Data set [1] deals with Plasmodium falciparum. The data set can be described thus: Antimalarial activity against late (4 to 5) gametocytic stage of Plasmodium falciparum after 72 hrs by image-based HTS assay. The format is functional, organism-based. Put shortly: (§1)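 P. falciparum early (I–III) or late (IV–V) gametocytes from the authors' large-scale synchronized culture. Exposed to compound in dose response for 72 h. Activity read in an image-based assay. IC50 from duplicate or triplicate points, n ≥ 2, reported as mean ± SD.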

Data set [2] deals with Plasmodium falciparum. Nature of the data set: Antimalarial activity against early (1 to 3) gametocytic stage of Plasmodium falciparum after 72 hrs by image-based HTS assay. The format is functional, organism-based. Put shortly:
as §1

Data set [3] concerns Plasmodium falciparum. Nature of the data set: Antimalarial activity against asexual stage of Plasmodium falciparum 3D7 after 72 hrs by image-based HTS assay. Type of data set: functional, organism-based. The following applies: 3D7, 72 h.
The subject of a further data set is Trypanosoma cruzi. Nature of the data set: Antitrypanosomal activity against amastigote stage of Trypanosoma cruzi infected in mouse NIH/3T3 cells after 48 hrs by Hoechst staining assay. The format is functional, organism-based. The conditions noted are these: NIH3T3, 48 h.
Data set [4] is described as follows: Selectivity ratio of cytotoxic activity against mouse NIH/3T3 cells to antitrypanosomal activity against amastigote stage of Trypanosoma cruzi.
Data set [5] deals with Plasmodium falciparum. The data set can be described thus: Antimalarial activity against late (4 to 5) gametocytic stage of Plasmodium falciparum at 100 uM after 72 hrs by image-based HTS assay relative to control. Type of data set: functional. The procedure, abridged:
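Image-based assay on late-stage (IV–V) P. falciparum gametocytes taken from large-scale production of pure synchronized gametocytes. Compound exposure was 72 h in dose response, with duplicate or triplicate points per concentration and n ≥ 2 independent runs.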

Data set [6] concerns Trypanosoma brucei brucei. The data set can be described thus: Antitrypanosomal activity against bloodstream form of Trypanosoma brucei brucei 427 after 3 days by Alamar Blue assay. Type of data set: functional, organism-based. The following applies: Trypanosoma brucei, 427, 72 h.
The subject of data set [7] is Trypanosoma brucei brucei. The data set can be described thus: Trypanocidal activity against Trypanosoma brucei brucei by Alamar Blue assay. Type of data set: functional, organism-based.
Data set [8] relates to Plasmodium falciparum. Nature of the data set: Antimalarial activity against late (4 to 5) gametocytic stage of Plasmodium falciparum at 120 uM after 72 hrs by image-based HTS assay relative to control. Type of data set: functional.
Data set [9] concerns Plasmodium falciparum. Nature of the data set: Antimalarial activity against early (1 to 3) gametocytic stage of Plasmodium falciparum at 120 uM after 72 hrs by image-based HTS assay relative to control. The format is functional.

Molecules are shown by their SMILES. Structures can show the parent of a compound that is named as a salt.

In the case of `CCN(CC)Cc1cc(Nc2ccnc3cc(Cl)ccc23)ccc1O`, the IC50 (in general, the concentration needed to halve the response being measured) in the data set with Plasmodium falciparum [1] was determined as 4490 nM; in the data set with Plasmodium falciparum [2] it was 159 nM; with Plasmodium falciparum [3], 28 nM.
In the case of `O[C@@H](c1cc(C(F)(F)F)nc2c(C(F)(F)F)cccc12)[C@H]1CCCCN1` (relative stereo) [(S,R)-MEFLOQUINE], the figures for the IC50 in the data set with Plasmodium falciparum [2] and in the data set on Plasmodium falciparum [3] were 220 nM and 200 nM, respectively.
The compound `C[C@H]1[C@@H](O)O[C@@H]2O[C@@]3(C)CC[C@H]4[C@H](C)CC[C@@H]1[C@@]24OO3` [ARTENIMOL] had an IC50 with Plasmodium falciparum [3] of 0.7 nM. In other words, the sub-nanomolar range.
On to `C[C@H]1[C@H](OC(=O)CCC(=O)O)O[C@@H]2O[C@@]3(C)CC[C@H]4[C@H](C)CC[C@@H]1[C@@]24OO3` [ARTESUNATE], for which the IC50 with Plasmodium falciparum [1] was determined as 3.43 nM.
In turn, `c1ccc(-c2ccc(C(c3ccccc3)n3ccnc3)cc2)cc1` (stereo unspecified) [BIFONAZOLE] showed an IC50 in the data set with Trypanosoma cruzi of 204 nM. Besides, the selectivity ratio in [4] (NIH/3T3 cells) is greater than 91.6.
In the case of `CCN(CC)CCCC(C)Nc1ccnc2cc(Cl)ccc12` (stereo unspecified) [CHLOROQUINE], testing at 100 µM in the data set with Plasmodium falciparum [5] gave an inhibition of 100%.
Take `Clc1ccccc1C(c1ccccc1)(c1ccccc1)n1ccnc1` [CLOTRIMAZOLE]: half-maximal inhibition with Trypanosoma cruzi (IC50) was put at 187 nM. Besides, the selectivity ratio in [4] (NIH/3T3 cells) is greater than 87.2.
In data set [6], `C/C=C/C[C@@H](C)[C@@H](O)[C@H]1C(=O)N[C@@H](CC)C(=O)N(C)CC(=O)N(C)[C@@H](CC(C)C)C(=O)N[C@@H](C(C)C)C(=O)N(C)[C@@H](CC(C)C)C(=O)N[C@@H](C)C(=O)N[C@H](C)C(=O)N(C)[C@@H](CC(C)C)C(=O)N(C)[C@@H](CC(C)C)C(=O)N(C)[C@@H](C(C)C)C(=O)N1C` [CYCLOSPORINE] yielded an IC50 of 1.14 nM.
As for `CC[C@H](C)[C@H](NC(=O)[C@H]([C@@H](C)CC)N(C)C(C)=O)C(=O)N[C@H](C(=O)N[C@@H](CC(C)C)C(=O)[C@@]1(C)CO1)[C@@H](C)O` [EPOXOMYCIN], the IC50 in the data set with Plasmodium falciparum [1] stood at 0.7 nM; with Plasmodium falciparum [3] it was 2.2 nM.
With `CC(=O)N1CCN(c2ccc(OCC3COC(Cn4ccnc4)(c4ccc(Cl)cc4Cl)O3)cc2)CC1` (stereo unspecified) [KETOCONAZOLE], the IC50 in the data set on Trypanosoma cruzi was found to be 22.7 nM. Further, the selectivity ratio in data set [4] (NIH/3T3 cells) was greater than 853.
For the compound `N#C/C(=C1/SCC(c2ccccc2Cl)S1)n1ccnc1` (stereo unspecified) [LANOCONAZOLE], the IC50 in the data set on Trypanosoma cruzi turned out to be 67.1 nM. The selectivity ratio in data set [4] (NIH/3T3 cells) is 306.
In turn, `CC[C@H](C)C(=O)O[C@H]1CCC=C2C=C[C@H](C)[C@H](CC[C@@H]3C[C@@H](O)CC(=O)O3)[C@H]21` [MEVASTATIN] yielded an IC50 in data set [6] of 940 nM.
In the data set with Trypanosoma cruzi, `Clc1ccc(COC(Cn2ccnc2)c2ccc(Cl)cc2Cl)c(Cl)c1` (stereo unspecified) [MICONAZOLE NITRATE] had an IC50 of 826 nM. In data set [4] (nih/3t3), the selectivity ratio is greater than 19.5.
In data set [7], `CO[C@@]12[C@H](COC(N)=O)C3=C(C(=O)C(C)=C(N)C3=O)N1C[C@@H]1N[C@@H]12` [MITOMYCIN] displayed an IC50 of 1000 nM.
Regarding `O=C1c2c(O)ccc(O)c2C(=O)c2c(NCCNCCO)ccc(NCCNCCO)c21` [MITOXANTRONE HYDROCHLORIDE], the IC50 in data set [7] was determined as 1000 nM; in [6] it was 2.4 nM.
Regarding `Clc1ccc(CO/N=C(\Cn2ccnc2)c2ccc(Cl)cc2Cl)c(Cl)c1` [OXICONAZOLE NITRATE], in the data set on Trypanosoma cruzi, half-maximal inhibition (IC50) was put at 388 nM. Besides, the selectivity ratio in data set [4] (nih/3t3) is greater than 46.3.
Take `CC(=O)O[C@H]1C(=O)[C@@]2(C)[C@H]([C@H](OC(=O)c3ccccc3)[C@]3(O)C[C@H](OC(=O)[C@H](O)[C@@H](NC(=O)c4ccccc4)c4ccccc4)C(C)=C1C3(C)C)[C@]1(OC(C)=O)CO[C@@H]1C[C@@H]2O` [PACLITAXEL]: the IC50 in data set [7] was 1000 nM.
Turning to `COc1cc(NC(C)CCCN)c2ncccc2c1` (stereo unspecified) [PRIMAQUINE], at 120 µM the inhibition in the data set on Plasmodium falciparum [8] was 40%. In addition, the figures for the IC50 in the data set on Plasmodium falciparum [2] and in the data set on Plasmodium falciparum [3] were 5860 nM and 6090 nM, respectively.
Regarding `COc1ccc(C[C@H](N)C(=O)N[C@H]2[C@@H](O)[C@H](n3cnc4c(N(C)C)ncnc43)O[C@@H]2CO)cc1` [PUROMYCIN], the IC50 with Plasmodium falciparum [1] is 46 nM; in the data set on Plasmodium falciparum [2] it was 137 nM; with Plasmodium falciparum [3], 64 nM.
Turning to `CCc1nc(N)nc(N)c1-c1ccc(Cl)cc1` [PYRIMETHAMINE], the inhibition (in general, how much of the control response was suppressed) at 120 µM came out at 100% in the data set with Plasmodium falciparum [8] and 40% in the data set with Plasmodium falciparum [9]. Half-maximal inhibition in the data set with Plasmodium falciparum [3] (IC50) was put at 14 nM.
For `COc1ccc2nc3cc(Cl)ccc3c(Nc3cc(CN4CCCC4)c(O)c(CN4CCCC4)c3)c2n1` [PYRONARIDINE], the IC50 was 1300 nM in the data set with Plasmodium falciparum [1], 131 nM in the data set on Plasmodium falciparum [2] and 46 nM in the data set with Plasmodium falciparum [3].
As for `COc1cc(C)c2c(Oc3cccc(C(F)(F)F)c3)c(OC)cc(NC(C)CCCN)c2n1` (stereo unspecified) [TAFENOQUINE], the IC50 in the data set on Plasmodium falciparum [1] is 3370 nM; in the data set on Plasmodium falciparum [3], 1070 nM.
As for `CC[C@]1(O)C[C@@H]2CN(CCc3c([nH]c4ccccc34)[C@@](C(=O)OC)(c3cc4c(cc3OC)N(C)[C@H]3[C@@](O)(C(=O)OC)[C@H](OC(C)=O)[C@]5(CC)C=CCN6CC[C@]43[C@@H]65)C2)C1` [VINBLASTINE], in data set [6], half-maximal inhibition (IC50) was put at 94 nM.
The same measure, in the same setting: the same measure for `CC[C@]1(O)C[C@H]2CN(CCc3c([nH]c4ccccc34)[C@@](C(=O)OC)(c3cc4c(cc3OC)N(C=O)[C@H]3[C@@](O)(C(=O)OC)[C@H](OC(C)=O)[C@]5(CC)C=CCN6CC[C@]43[C@@H]65)C2)C1` [VINCRISTINE]: 30 nM.
`C[C@@H](c1ncncc1F)[C@](O)(Cn1cncn1)c1ccc(F)cc1F` [VORICONAZOLE] came in with an IC50 in the data set on Trypanosoma cruzi of 96.5 nM. Moreover, the selectivity ratio in data set [4] (NIH/3T3 cells) was found to be 212.
